# Assay outcomes as filed in PubChem BioAssay.
# GSIS activator = GLuc luminescence reporter in INS-1E cells, primary screen for activators of glucose-dependent secretion of insulin | activation, % at 16.6 µM | INS-1E GLuc reporter insulin secretion, 2-3 h | actives 0.61% (n = 370,000);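 active means lowest replicate activation of at least 40%, so every replicate reaches that level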;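 further: 0% = median of neutral control wells and 100% = median of IBMX positive control wells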
# GAA850 FXN act = FXN promoter activators, primary screen, cell-based, luciferase luminescence, HEK293 lucGAA850; activation, % at 6 µM; actives 0.56% (n = 360,000); HEK293 lucGAA850 FXN promoter luciferase reporter, 24 h; percent of 10 µM SAHA response;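 active means activation above the average of all compounds screened plus 3 SD, cutoff fixed separately per campaign, cut at about 7.5% in these data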;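 further: 0% = DMSO wells and 100% = 10 µM SAHA wells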
# XiGFP reactiv = activators of inactive X chromosome reactivation, primary screen, imaging, XiGFP fibroblasts, GFP high-content imaging, set 2 | XiGFP mouse fibroblasts, % GFP-positive cells imaging, 3 d; cells co-treated with 5-aza-dC sensitizer; scaled so ellipticine positive control = 100% | activation, % at 7.58 µM | actives 0.055% (n = 360,000) | AID 743238, 2013;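 active means mean normalized replicate activation at least 10% and every replicate at or above 10%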;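 further: 0% = median of on-plate neutral control wells and 100% = ellipticine 6 µM median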
#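 System: 68-5-11 XiGFP fibroblast line | Buffer or medium: DMEM containing 5-aza-dC | Compound: Single point | Times: Compounds 3 days, fix/stain 15 min at room temperature | Benchmarks: Positive control ellipticine, 6 µM final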
# CaV13 ICDI inh = Disruptors of the CACNA1D IQ motif to Ca2+-dependent inactivation inhibitor domain association, primary screening, Förster resonance energy transfer in intact living …; actives 0.098% (n = 340,000); HEK cells, CFP/YFP FRET ICDI-IQ, plate reader, 10 min; percent FRET-ratio fall versus neutral wells; inhibition, % at 12.3 µM;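 active means mean replicate inhibition of at least 30% and at least 1% of replicates passing that level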;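 further: 0% = median of the neutral control wells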
# GAA30 counter = GAA30 FXN promoter activators, confirmation, counter-screen for GAA850 frataxin promoter activator project, cell-based, luminescence, HEK293, lucGAA30, triplicate | shares compounds with GAA850 FXN act | HEK293 lucGAA30 FXN promoter luciferase, 24 h; DMSO = 0%, 5 µM ipriflavone = 100% | activation, % at 6 µM | actives 66% (n = 1,900);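 active means mean activation above the mean of solvent-only control wells plus 3 SD, cut at about 22% in these data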;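 further: counterscreen of GAA850 promoter hits where activity marks nonselective or luminescence artifacts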
# FXN GAA850 conf = FXN GAA850 promoter activators in reporter cells, confirmation, cell-based, luminescence, HEK293 lucGAA850, triplicate; activation, % at 6 µM; shares compounds with GAA850 FXN act; AID 588351, 2011; HEK293 lucGAA850 FXN promoter luciferase reporter, 24 h; 100% = activation by SAHA; actives 86% (n = 1,900);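 active means mean activation above a set limit taken from the primary screen, cut at about 8% in these data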;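 further: 0% = DMSO wells and 100% = 10 µM SAHA wells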
# The depositor's hits bear a star; · = no result shown. Most compounds without a hit are left out; they make up all but 1% or so of the library.
SMILES,GSIS activator,GAA850 FXN act,XiGFP reactiv,CaV13 ICDI inh,GAA30 counter,FXN GAA850 conf
O=C(C[C@H]1CC[C@H](NS(=O)(=O)c2ccc(F)cc2)[C@@H](CO)O1)NCc1ccc(Cl)c(Cl)c1,-14,·,0,·,·,·
Cc1ccc(C(=O)NC2CCCCN(C)C2=O)cc1 (configuration not stated),7,·,0,·,·,·
Cc1c(C(=O)NCC2CCCO2)sc2nc(-c3ccc(F)cc3)cn12 (configuration not stated),0,17*,0,-4,61*,21*
CC(C)CC#Cc1ccc2c(c1)O[C@@H](CN(C)C(=O)Cc1ccccc1)[C@H](C)CN([C@H](C)CO)S2(=O)=O,-11,·,0,·,·,·
CCC(=O)N1CC[C@H]2[C@H](CO)Nc3ccc(C#Cc4ccccc4F)cc3[C@H]21,8,·,0,·,·,·
CNC[C@H]1OCCCC[C@H](C)Oc2ccc(NS(=O)(=O)c3ccccc3)cc2C(=O)N([C@@H](C)CO)C[C@H]1C,17,·,-1,·,·,·
Fc1ccc(Nc2ccnc(Nc3ccc(F)cc3)n2)cc1,-3,8.4*,0,-5,107*,34*
O=C(Nc1ccc(Br)cn1)c1cccc(-c2cc3ccccc3oc2=O)c1,4,9.4*,0,-6,118*,33*
COc1ccccc1CC1(C)C(=O)Nc2ccc(S(=O)(=O)NC3CCCCC3)cc21 (configuration not stated),-20,9.1*,0,-5,1,3
CN1C(=O)c2cc(NC(=O)c3ccc(F)cc3)ccc2OC[C@H]2O[C@@H](CC(=O)N3CCOCC3)CC[C@@H]21,4,·,0,·,·,·
Cc1noc(C)c1NC(=O)N(C)C[C@@H]1OCCCC[C@@H](C)Oc2ccc(NC(=O)C3CCCCC3)cc2C(=O)N([C@@H](C)CO)C[C@@H]1C,6,·,0,·,·,·
N#CCn1c(C2CCCCC2)nc2ccccc2c1=O,·,9.3*,·,-5,26*,14*
O=C(Nc1ccc(-c2nc3ccccc3o2)cc1)c1ccc(N2CCOCC2)c([N+](=O)[O-])c1,2,-2,·,-7,·,·
COc1ccc(NC(=O)N(C)C[C@H]2OCCCC[C@@H](C)Oc3ccc(NS(=O)(=O)c4c(C)noc4C)cc3C(=O)N([C@H](C)CO)C[C@H]2C)cc1,1,·,0,·,·,·
Cc1ccc(S(=O)(=O)NCC[C@H]2CC[C@H](NC(=O)C3CCOCC3)[C@H](CO)O2)cc1,22,·,0,·,·,·
C[C@H](CO)N1C[C@H](C)[C@H](CN(C)C(=O)Nc2ccc3c(c2)OCO3)Oc2ccc(NC(=O)c3ccncc3)cc2C1=O,13,·,0,·,·,·
Cn1c(SCc2ccccc2)nc(N)c(N=O)c1=O,·,11*,0,-20,-10,19*
CCC(C)C(NC(N)=O)C(=O)Nc1ccc(OCc2ccccc2)cc1 (configuration not stated),9,2,0,-3,·,·
Cc1ccc2c(COC(=O)c3ccccc3Cl)cc(=O)oc2c1,3,8.5*,0,-7,126*,42*
COc1ccc(C(=O)NCCN(C)C)c2nc3ccccc3cc12,-11,10*,0,-9,-14,71*
CNC(=O)C[C@@H]1CC[C@@H]2[C@H](COc3ccc(NC(=O)Nc4ccccc4F)cc3C(=O)N2C)O1,13,·,0,·,·,·
COc1cc(OC)c(C(=O)Nc2ccc3ccccc3c2)cc1OC,·,1,·,·,·,·
COc1ccc(CCN(C)C(=O)Cc2ccc(-c3ccccc3)cc2)cc1OC,-22,-1,·,-2,·,·
Cc1cccc(/C=N/NC(=O)c2cccc([N+](=O)[O-])c2)n1,1,12*,0,-7,-39,11*
CCCNC(=O)N1C[C@H](O)COC[C@H]2O[C@H](CC(=O)N3CCCCC3)CC[C@@H]21,10,·,0,·,·,·
SMILES,GSIS activator,GAA850 FXN act,XiGFP reactiv,CaV13 ICDI inh,GAA30 counter,FXN GAA850 conf
COc1ccccc1NC(=O)c1ccc(Br)o1,·,1,·,-4,·,·
C[C@@H]1ON(C)[C@H]2C[C@H]3c4[nH]c5c(-c6ccc(F)cc6)cccc5c4CCN3C(=O)[C@@H]12,9,·,1,-4,·,·
Cc1cc(C)n2cc(CSc3nc4ccccc4s3)nc2n1,-8,7.7*,·,-7,98*,30*
CCN(CC)C(=O)c1ccc(/C=C/c2c[nH]c3ccccc23)[n+](C)c1,-14,-1,0,-10,·,·
CCCn1cnc2c(SCc3ccccc3)nc(N)nc21,31,6,0,-16,·,·
Cc1nc([N+](=O)[O-])c(Br)n1CC(=O)c1ccc2ccccc2c1,·,24*,·,-5,328*,118*
COc1ccc(NC(=O)c2ccco2)cc1NC(=O)c1cccs1,4,9.4*,·,-8,23*,7
CCCCOc1ccc(C2=NNC(=O)CC2)cc1,45*,10*,0,2,42*,15*
CCc1ccccc1NC(=O)CN1C(=O)c2ccccc2S1(=O)=O,19,-2,0,-2,·,·
Oc1csc(Cc2nc(-c3ccc(Br)cc3)cs2)n1,0,7.6*,0,-6,96*,38*
C[C@@H]1CCCCO[C@@H](CN(C)C(=O)Nc2ccc(F)cc2)[C@@H](C)CN([C@H](C)CO)C(=O)c2cc(NC(=O)CCC(F)(F)F)ccc2O1,13,·,0,·,·,·
CN1CCCC1CCNc1ccc2sc3ccccc3c(=O)c2c1 (configuration not stated),12,7,9,-29,·,·
O=C(CCS(=O)(=O)c1ccccc1)N(CCCN1CCOCC1)c1nc2ccc(F)cc2s1,8,15*,0,-7,105*,66*
Cc1ccc(O)c(NC(=O)CCC2CCCCC2)c1,·,8.3*,·,·,91*,35*
COc1ccc(Cl)cc1CC1(C)C(=O)Nc2ccc(S(=O)(=O)NC3CCCCC3)cc21 (configuration not stated),-11,16*,0,-11,9,13*
